The source made the active and inactive calls. No cut-off for these calls is given here.
Key:
[1] = test system: Protein cereblon/Epidermal growth factor receptor (Homo sapiens), P00533+Q96SW2 [UNDEFINED MUTATION]; assay: Reversible protac activity at CRBN/EGFR exon 19 deletion mutant in human HCC827 cells assessed as recovery of AKT phosphorylation at 100 nM preincubated for 12 hrs followed by compound washout and measured after 48 hrs by Western blot analysis
[2] = test system: Protein cereblon/Epidermal growth factor receptor (Homo sapiens), P00533+Q96SW2 [L858R]; assay: Reversible protac activity at CRBN/EGFR L858R mutant in human H3255 cells assessed as recovery of EGFR degradation at 100 nM preincubated for 12 hrs followed by compound washout and measured up to 48 hrs by Western blot analysis; format: cell-based
Summary of the method: (§1)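 Cells were serum-starved 8 h, then given degrader for 12 h. They were washed three times with PBS and harvested at the indicated time points after washout. EGFR, p-EGFR and p-AKT were read by Western blot.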

[3] = test system: Protein cereblon/Epidermal growth factor receptor (Homo sapiens), P00533+Q96SW2 [L858R]; assay: Protac activity at CRBN/EGFR L858R mutant in human H3255 cells assessed as reduction in AKT phosphorylation up to 10 uM treated 8 hrs post serum starvation measured after 16 hrs by Western blot analysis; format: cell-based
Summary of the method: (§2)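 Cultured to 80% confluence in RPMI/1640 with 20% FBS at 37 °C and 5% CO2, then switched to serum-free medium for 8 h. Degraders were added over a concentration range up to 10 μM for 16 h, with gefitinib at 1 μM as reference. Lysates in Laemmli buffer were immunoblotted for EGFR, p-EGFR and p-AKT. DC50 came from band quantification by nonlinear regression (variable slope).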

[4] = Cmax in Swiss albino mouse at 50 mg/kg, ip measured after 8 hrs; format: ADME, organism-based; set-up: dose 50 mg/kg, route intraperitoneal; details: in vivo
[5] = test system: Protein cereblon/Epidermal growth factor receptor (Homo sapiens), P00533+Q96SW2 [UNDEFINED MUTATION]; assay: Reversible protac activity at CRBN/EGFR exon 19 deletion mutant in human HCC827 cells assessed as recovery of EGFR degradation at 100 nM preincubated for 12 hrs followed by compound washout and measured after 24 hrs by Western blot analysis; format: cell-based
Summary of the method: as §1

HCC827 [6] = assay: Down regulation of SLC30A7 expression in human HCC827 cells at 100 nM measured after 16 hrs by LC-MS analysis; format: functional, cell-based
Summary of the method: (§3)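 HCC-827 cells serum-starved 8 h, then treated at 100 nM for 16 h. Collected for label-free quantitative LC–MS proteomics; LFQ intensity compared between treated and control groups; three independent experiments.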

[7] = test system: Protein cereblon/Epidermal growth factor receptor (Homo sapiens), P00533+Q96SW2 [UNDEFINED MUTATION]; assay: Protac activity at CRBN/EGFR exon 19 deletion mutant in human HCC827 cells assessed as induction of EGFR degradation at >=50 nM treated 8 hrs post serum starvation measured after 16 hrs by Western blot analysis relative to control; format: cell-based
Summary of the method: as §2

HCC827 [8] = assay: Down regulation of NELFE expression in human HCC827 cells at 100 nM measured after 16 hrs by LC-MS analysis; format: functional, cell-based
Summary of the method: as §3

[9] = test system: Protein cereblon/Epidermal growth factor receptor (Homo sapiens), P00533+Q96SW2 [L858R]; assay: Protac activity at CRBN/EGFR L858R mutant in human H3255 cells assessed as induction of EGFR degradation at 100 nM measured after 8 hrs in presence of neddylation inhibitor MLN4924 by Western blot analysis; format: cell-based
[10] = test system: Protein cereblon/Epidermal growth factor receptor (Homo sapiens), P00533+Q96SW2 [L858R]; assay: Protac activity at CRBN/EGFR L858R mutant in human H3255 cells assessed as induction of EGFR degradation at 0.1 to 1 uM incubated for 8 hrs in absence of FBS by Western blot analysis; format: cell-based
[11] = test system: Protein cereblon/Epidermal growth factor receptor (Homo sapiens), P00533+Q96SW2 [L858R]; assay: Protac activity at CRBN/EGFR L858R mutant in human H3255 cells assessed as induction of EGFR degradation at 100 nM measured after 8 hrs in presence of CRBN E3 ligase binder thalidomide by Western blot analysis; format: cell-based
HCC827 [12] = assay: Up regulation of HMGCS1 expression in human HCC827 cells at 100 nM measured after 16 hrs by LC-MS analysis; format: functional, cell-based
Summary of the method: as §3

[13] = test system: Protein cereblon/Epidermal growth factor receptor (Homo sapiens), P00533+Q96SW2 [UNDEFINED MUTATION]; assay: Protac activity at CRBN/EGFR exon 19 deletion mutant in human HCC827 cells assessed as induction of EGFR degradation at 0.1 to 1 uM incubated for 8 hrs in absence of FBS by Western blot analysis; format: cell-based
[14] = test system: Protein cereblon/Epidermal growth factor receptor (Homo sapiens), P00533+Q96SW2 [UNDEFINED MUTATION]; assay: Protac activity at CRBN/EGFR exon 19 deletion mutant in human HCC827 cells assessed as induction of EGFR degradation at 100 nM treated 8 hrs post serum starvation measured after 12 hrs by Western blot analysis relative to control; format: cell-based
Summary of the method: (§4)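 After 8 h serum starvation, cells got 100 nM degrader and were collected at serial time points for Western blot of EGFR and downstream signaling.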

HCC827 [15] = assay: Effect on AKT level in human HCC827 cells up to 10 uM treated 8 hrs post serum starvation measured after 16 hrs by Western blot analysis; format: ADME, cell-based; details: hcc827, 16 h
[16] = test system: Protein cereblon/Epidermal growth factor receptor (Homo sapiens), P00533+Q96SW2 [UNDEFINED MUTATION]; assay: Protac activity at CRBN/EGFR exon 19 deletion mutant in human HCC827 cells assessed as reduction in AKT phosphorylation up to 10 uM treated 8 hrs post serum starvation measured after 16 hrs by Western blot analysis; format: cell-based
Summary of the method: as §2

[17] = Toxicity in Swiss albino mouse assessed as clinical changes at 50 mg/kg, ip; format: organism-based; details: in vivo
[18] = test system: Protein cereblon/Epidermal growth factor receptor (Homo sapiens), P00533+Q96SW2 [L858R]; assay: Protac activity at CRBN/EGFR L858R mutant in human H3255 cells assessed as induction of EGFR degradation at 100 nM measured after 8 hrs in presence of EGFR inhibitor gefitinib by Western blot analysis; format: cell-based
[19] = test system: Protein cereblon/Epidermal growth factor receptor (Homo sapiens), P00533+Q96SW2 [L858R]; assay: Protac activity at CRBN/EGFR L858R mutant in human H3255 cells assessed as induction of EGFR degradation at 100 nM treated 8 hrs post serum starvation by Western blot analysis; format: cell-based; details: TDE = time-dependent effect
Summary of the method: as §4

[20] = test system: Protein cereblon/Epidermal growth factor receptor (Homo sapiens), P00533+Q96SW2 [L858R]; assay: Protac activity at CRBN/EGFR L858R mutant in human H3255 cells assessed as reduction in EGFR autophosphorylation up to 10 uM treated 8 hrs post serum starvation measured after 16 hrs by Western blot analysis; format: cell-based
Summary of the method: as §2

[21] = test system: Protein cereblon/Epidermal growth factor receptor (Homo sapiens), P00533+Q96SW2 [UNDEFINED MUTATION]; assay: Protac activity at CRBN/EGFR exon 19 deletion mutant in human HCC827 cells assessed as reduction in EGFR autophosphorylation up to 10 uM treated 8 hrs post serum starvation measured after 16 hrs by Western blot analysis; format: cell-based
Summary of the method: as §2

[22] = biological target: Epidermal growth factor receptor (Homo sapiens, UniProt P00533); assay: Induction of wild-type EGFR degradation in human OVCAR8 cells at up to 10 uM treated 8 hrs post serum starvation measured after 16 hrs by Western blot analysis; format: cell-based
Chain of Epidermal growth factor receptor (P00533 whole entry): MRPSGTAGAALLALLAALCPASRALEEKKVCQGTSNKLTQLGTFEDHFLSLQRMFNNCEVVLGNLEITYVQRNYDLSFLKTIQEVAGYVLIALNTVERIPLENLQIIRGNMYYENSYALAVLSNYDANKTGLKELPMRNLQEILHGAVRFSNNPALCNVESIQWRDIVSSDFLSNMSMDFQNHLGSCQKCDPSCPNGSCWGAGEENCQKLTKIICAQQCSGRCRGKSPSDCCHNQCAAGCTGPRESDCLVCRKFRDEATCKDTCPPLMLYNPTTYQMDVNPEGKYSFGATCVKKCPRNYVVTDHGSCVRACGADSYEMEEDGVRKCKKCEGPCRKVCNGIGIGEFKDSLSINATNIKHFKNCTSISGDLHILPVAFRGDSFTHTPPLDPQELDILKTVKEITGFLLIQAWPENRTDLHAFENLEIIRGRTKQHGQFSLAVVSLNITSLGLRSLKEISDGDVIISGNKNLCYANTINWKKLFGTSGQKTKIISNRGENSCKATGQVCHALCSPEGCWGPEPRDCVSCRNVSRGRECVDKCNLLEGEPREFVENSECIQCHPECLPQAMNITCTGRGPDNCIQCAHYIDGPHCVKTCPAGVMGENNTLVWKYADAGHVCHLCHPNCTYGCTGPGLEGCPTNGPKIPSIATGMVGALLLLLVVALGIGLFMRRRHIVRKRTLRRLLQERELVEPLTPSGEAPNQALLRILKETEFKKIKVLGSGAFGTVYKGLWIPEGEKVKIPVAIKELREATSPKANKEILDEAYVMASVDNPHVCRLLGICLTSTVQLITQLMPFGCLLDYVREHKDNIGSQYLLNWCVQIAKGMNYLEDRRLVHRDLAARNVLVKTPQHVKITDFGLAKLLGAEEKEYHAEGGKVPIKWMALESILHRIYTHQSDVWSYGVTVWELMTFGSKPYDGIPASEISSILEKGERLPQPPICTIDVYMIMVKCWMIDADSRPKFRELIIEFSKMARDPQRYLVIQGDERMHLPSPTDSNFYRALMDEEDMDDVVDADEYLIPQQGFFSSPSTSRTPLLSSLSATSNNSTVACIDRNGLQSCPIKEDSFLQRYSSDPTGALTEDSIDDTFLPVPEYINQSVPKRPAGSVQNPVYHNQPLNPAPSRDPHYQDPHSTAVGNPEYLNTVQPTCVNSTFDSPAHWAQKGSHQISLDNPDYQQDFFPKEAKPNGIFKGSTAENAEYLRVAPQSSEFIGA

[23] = test system: Protein cereblon/Epidermal growth factor receptor (Homo sapiens), P00533+Q96SW2 [UNDEFINED MUTATION]; assay: Protac activity at CRBN/EGFR exon 19 deletion mutant in human HCC827 cells assessed as induction of EGFR degradation at 100 nM measured after 16 hrs by LC-MS analysis relative to control; format: cell-based
[24] = test system: Protein cereblon/Epidermal growth factor receptor (Homo sapiens), P00533+Q96SW2 [UNDEFINED MUTATION]; assay: Protac activity at CRBN/EGFR exon 19 deletion mutant in human HCC827 cells assessed as induction of EGFR degradation at 10 uM treated 8 hrs post serum starvation measured after 16 hrs by Western blot analysis relative to control; format: cell-based
Summary of the method: as §2

[25] = test system: Protein cereblon/Epidermal growth factor receptor (Homo sapiens), P00533+Q96SW2 [L858R]; assay: Protac activity at CRBN/EGFR L858R mutant in human H3255 cells assessed as induction of EGFR degradation at 10 uM treated 8 hrs post serum starvation measured after 16 hrs by Western blot analysis; format: cell-based
Summary of the method: as §2

[26] = test system: Protein cereblon/Epidermal growth factor receptor (Homo sapiens), P00533+Q96SW2 [UNDEFINED MUTATION]; assay: Protac activity at CRBN/EGFR exon 19 deletion mutant in human HCC827 cells assessed as induction of EGFR degradation at up to 1 uM treated 8 hrs post serum starvation measured after 16 hrs by Western blot analysis; format: cell-based

Chain of Protein cereblon/Epidermal growth factor receptor (Homo sapiens), P00533+Q96SW2 [UNDEFINED MUTATION] (P00533 whole entry, looked up, stated change not applied): as the sequence (P00533 whole entry) above
Chain of Protein cereblon/Epidermal growth factor receptor (Homo sapiens), P00533+Q96SW2 [UNDEFINED MUTATION] (Q96SW2 whole entry, looked up, stated change not applied): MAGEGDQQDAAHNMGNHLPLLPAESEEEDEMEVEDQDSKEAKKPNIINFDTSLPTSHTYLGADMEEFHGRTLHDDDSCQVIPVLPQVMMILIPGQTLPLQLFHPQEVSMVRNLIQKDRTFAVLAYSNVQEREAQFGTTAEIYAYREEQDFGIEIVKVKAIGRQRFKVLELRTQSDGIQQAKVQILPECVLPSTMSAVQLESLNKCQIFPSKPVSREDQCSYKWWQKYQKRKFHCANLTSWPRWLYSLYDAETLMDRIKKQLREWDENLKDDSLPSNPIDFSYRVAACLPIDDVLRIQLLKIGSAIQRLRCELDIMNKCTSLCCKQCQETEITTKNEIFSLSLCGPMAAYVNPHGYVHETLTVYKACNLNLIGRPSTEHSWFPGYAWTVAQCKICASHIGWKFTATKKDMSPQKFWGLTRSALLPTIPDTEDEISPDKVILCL

COc1cc2ncnc(Nc3ccc(F)c(Cl)c3)c2cc1OCCCN1CCN(CCC(=O)NCCCCCCCCOc2cccc3c2C(=O)N(C2CCC(=O)NC2=O)C3=O)CC1 (stereo unspecified)
Activity [1]: Active | Activity [2]: Active | Activity [3]: Active | Cmax [4]: 500 nM | Activity [5]: Active | Activity (HCC827 [6]): Active | %max [7]: > 95% | Activity (HCC827 [8]): Active | Activity [9]: inactive | Activity [10]: Active | Activity [11]: inactive | Activity (HCC827 [12]): Active | Activity [13]: Active | Activity [14]: 100% | Activity (HCC827 [15]): Non-Toxic | Activity [16]: Active | Activity [17]: Non-Toxic | Activity [18]: inactive | Activity [19]: Tde | Activity [20]: Active | Activity [21]: Active | Activity [22]: Not Active | Activity [23]: > 75% | Activity [24]: inactive | Activity [25]: Active | Activity [26]: Active
